# Most compounds without a hit are left out; they make up all but 1.7% or so of the library.
# CAL PDZ FP-1 – blocks peptide binding to the human CAL PDZ domain | Q9HD26 | purified CAL PDZ, TMR-peptide fluorescence polarization, 1 h | inhibition, % at 24.9 µM | 300,000 compounds, 0.92% hits | AID 602252;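 active = mean inhibition of at least 30% with at least half of replicates also reaching 30%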;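 note: 0% = DMSO neutral control and 100% = excess unlabeled competitor peptide PRC23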
# A3A deaminase – blocks human APOBEC3A ssDNA deamination | recombinant A3A, FAM/TAMRA ssDNA deamination fluorescence | inhibition, % at 20 µM | 330,000 compounds, 0.41% hits | AID 493011;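 active = at least 40% inhibition at 20 µM here, with at most 30% in a related deaminase screen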;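 note: plate controls were A3A with DMSO for no effect and wells lacking A3A enzyme for full effect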
# CAL PDZ FP-2 – human CAL PDZ-peptide interaction inhibition; purified CAL PDZ, TMR-peptide fluorescence polarization, 1 h; inhibition, % at 20 µM; AID 504414; Q9HD26; 330,000 compounds, 0.02% hits;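 active = highest replicate inhibition of at least 40%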;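 note: plate controls were DMSO neutral control wells for no effect and unlabeled competitor peptide control wells for full effect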
#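 Read-out basis: mP drop reported as inhibition | Assay system: Tagged CAL PDZ protein CerCALP, purified | Benchmarks: Unlabelled peptide for full inhibition, DMSO wells as neutral | Schedule: 1 h incubation at room temperature before polarization reading | Buffer or medium: Sodium phosphate/NaCl buffer pH 7.4 with TCEP, IgG, Thesit | Doses: Single point, 20 µM | Measured by: Fluorescence polarization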
# LANA DNA inh – KSHV C-LANA DNA binding inhibition; MBP-C-LANA/FAM-LBS DNA binding, fluorescence polarization; inhibition, % at 9 µM; 340,000 compounds, 0.078% hits;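 active = highest replicate inhibition at or above 60% at 9 µM, even if other replicates fall short; inactive = all replicates below 60% inhibition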;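 note: 0% = neutral control wells and 100% = 4 µM acridine orange control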
# A3G deaminase – inhibitors of human APOBEC3G DNA deaminase | recombinant A3G, ssDNA deamination FAM/TAMRA fluorescence | inhibition, % at 20 µM | 330,000 compounds, 0.28% hits | AID 493012;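 active = inhibition of at least 40% at 20 µM, with no more than 30% in the related APOBEC3A deaminase screen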;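 note: plate controls were DMSO wells with A3G for no effect and wells lacking A3G enzyme for full effect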
# Keap1-Nrf2 PPI – Keap1-Nrf2 (human) interaction inhibition. inhibition, % at 9.4 µM. Keap1 Kelch-Nrf2 peptide fluorescence polarization, 1536-well. AID 504523. 340,000 compounds, 0.15% hits. Q14145; in the data active = inhibition above about 12%;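 note: human Keap1 Kelch domain with fluorescein labeled Nrf2 9mer peptide probe; 0% = neutral control wells and 100% = peptide positive control; higher means more block of Keap1 binding to Nrf2 peptide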
# Target sequence (Q14145 whole entry, looked up, the tested form may be a part): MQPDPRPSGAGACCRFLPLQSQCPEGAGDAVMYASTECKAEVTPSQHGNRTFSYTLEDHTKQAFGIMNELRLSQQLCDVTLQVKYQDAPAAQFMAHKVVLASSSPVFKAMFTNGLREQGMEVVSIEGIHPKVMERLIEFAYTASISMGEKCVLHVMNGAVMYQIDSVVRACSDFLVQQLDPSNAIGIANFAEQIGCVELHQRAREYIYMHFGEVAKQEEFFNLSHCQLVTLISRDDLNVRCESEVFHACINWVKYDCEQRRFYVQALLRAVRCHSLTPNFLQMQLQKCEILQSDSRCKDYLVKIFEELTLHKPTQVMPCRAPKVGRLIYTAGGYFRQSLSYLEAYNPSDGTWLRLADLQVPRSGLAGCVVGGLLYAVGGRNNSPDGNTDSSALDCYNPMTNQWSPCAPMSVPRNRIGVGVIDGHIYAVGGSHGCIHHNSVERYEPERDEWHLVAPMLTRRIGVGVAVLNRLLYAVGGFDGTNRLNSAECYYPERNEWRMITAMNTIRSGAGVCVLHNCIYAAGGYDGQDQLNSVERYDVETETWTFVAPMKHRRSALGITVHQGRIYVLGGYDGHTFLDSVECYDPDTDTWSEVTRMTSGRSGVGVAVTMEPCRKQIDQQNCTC
# Keap1 TSA – binds and thermally shifts human Keap1 Kelch domain; 400 compounds, 8% hits; max delta Tm, degrees C; shares compounds with Keap1-Nrf2 PPI; Keap1 Kelch thermal shift, delta Tm; active compounds read high; in the data active = max delta Tm above about 0.48 degrees C
# Sypro dye melt – counter-screen for Keap1 thermal shift hits: dye-only artifacts; shares compounds with Keap1-Nrf2 PPI; 140 tested, under 10 active; Sypro Orange dye-only thermal melt, no protein, delta Tm; top dose 26 µM; delta Tm, degrees C (concentration not given with the values); AID 651858;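 active = at highest dose tested, delta Tm positive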
# Starred values were filed as active, the others as inactive; ? = inconclusive; . = not tested or not shown.
SMILES,CAL PDZ FP-1,A3A deaminase,CAL PDZ FP-2,LANA DNA inh,A3G deaminase,Keap1-Nrf2 PPI,Keap1 TSA,others
OC(CCN1CCC2(CC1)OCCO2)C(F)(F)F (centres undefined),-3.5,3.0,-1.1,8.1,-4.4,18.6*,-0.12,
COc1cc(NC(=O)Cc2ccccc2)ccc1NC(=O)Cc1ccccc1,2.3,-4.2,-0.2,.,-8.8,-3.2,.,
COc1ccccc1CNC(=O)c1ccccc1NS(C)(=O)=O,-4.2,1.2,0.3,-1.1,-5.5,20.5*,-0.13,
N=c1c(C(=O)NC2CCCC2)cc2c(=O)n3ccccc3nc2n1C1CCCCC1,-3.9,-2.3,-2.9,16.5,-6.4,17.2*,-0.06,
CCOC(=O)C1=CN(Cc2ccco2)S(=O)(=O)N(C)C1c1ccccc1 (centres undefined),0.0,2.7,-0.3,1.9,1.3,-1.4,.,
CCN(CC)c1ccc(C2Nc3cccc4cccc(c34)N2)cc1,.,-5.1,0.1,24.9,-2.5,26.4*,-0.02,
Cc1cc(C)c(C)c(S(=O)(=O)Nc2cccc(S(=O)(=O)Nc3ccccc3C(=O)O)c2)c1C,.,-1.1,-1.3,0.4,-3.6,13.9*,0.58*,
COC(=O)c1ccccc1NC1=C/C(=N\S(=O)(=O)c2ccc(C(=O)O)cc2)c2ccccc2C1=O,-0.3,4.4,2.0,10.2,-2.3,14.5*,1.43*,Sypro dye melt=8.11*
O=C(CNC(=O)c1ccc2ccccc2c1)NCc1ccc(F)cc1,2.1,0.2,-1.1,0.3,-7.3,-5.0,.,
CCCn1nc(C(=O)Nc2ccc3c(c2)OCCO3)c2ccccc2c1=O,-2.5,0.9,-2.9,2.6,-6.9,-3.7,.,
S=c1nn[nH]c2ccccc12,-2.6,.,-0.2,-1.8,.,0.0,.,
O=C(COC(=O)c1ccncc1)Nc1cccc2ccccc12,.,-7.1,-0.4,9.7,-8.5,14.1*,-0.09,
Cc1ccc(C(=O)NN2C(=O)CSC2=S)cc1,-3.7,-4.5,-0.6,2.6,-12.4,-3.2,.,
CC(=O)Nc1cccc(C(=O)NNC(=O)c2n[nH]c(=O)c3ccccc23)c1,.,-5.2,-1.3,0.6,-5.3,1.4,.,
Cc1cc2nc3c(=O)n(C4CCCCC4)c(=O)[nH]c3nc2cc1N,-1.9,.,-1.6,96.5*,.,47.6*,-0.03,Sypro dye melt=-24.8
Cc1nnc(NC(=O)c2ccc3c(c2)NC(=O)CS3)s1,1.3,-2.6,-0.8,0.5,-9.4,17.5*,-0.13,
Cc1ccc(NC(=O)CN2C(=O)NC3(CCCCCC3)C2=O)cc1Cl,.,1.8,-1.8,-0.5,0.4,19.7*,-0.03,
c1ccc2c(c1)CCCN2Cc1nnnn1CC1CCCO1 (centres undefined),-2.7,1.5,-0.2,30.6,-4.7,20.2*,-0.19,
O=C(NCCCN1CCOCC1)c1ccc(CS(=O)(=O)c2c(Cl)cccc2Cl)o1,.,1.5,-0.3,0.1,2.6,?,.,
CCCCC1OC23CCCCC2C(C#N)(C(=N)O3)C1(C#N)C#N (centres undefined),3.6,-2.6,0.7,41.9,-2.1,19.9*,-0.15,
N=c1c(C(=O)NCc2ccc(F)cc2)cc2c(=O)n3ccccc3nc2n1Cc1cccnc1,-3.5,2.3,-2.2,23.3,0.9,13.1*,-0.04,Sypro dye melt=-22.5
CC(=O)Oc1ccc(C(=O)Nc2cccc(C(=O)c3cccc(NC(=O)c4ccc(OC(C)=O)cc4)c3)c2)cc1,1.1,3.2,-1.7,0.8,-7.3,-4.1,.,
COCCNC(=O)NC12CC3(C)CC(C)(CC(C)(C3)C1)C2,-2.3,-0.7,-1.8,-1.7,-3.1,-0.4,.,
CCOc1ccc(OCCCC(=O)N(CC)CC(=O)Nc2c(F)cccc2F)cc1,.,-4.9,0.1,22.8,-8.7,35.8*,-0.15,Sypro dye melt=-26.8
CCOc1cc(N2CCOCC2)c(OCC)cc1NC(=O)c1c(-c2ccccc2)noc1C,.,-0.5,-0.7,0.3,-0.4,-1.3,.,
COC(=O)CCC(=O)OC1(C)C(=O)C=C2C=C3CCCN3C=C2C1=O (centres undefined),-0.6,54.2,0.8,8.2,42.8,-2.5,.,
COC(=O)c1cc(S(=O)(=O)NCC2CCN(CCc3ccc(OC)cc3)CC2)cn1C,-1.9,-3.6,-2.7,-1.2,-2.7,-2.8,.,
CCC(CNc1cc(OC)cc2cccnc12)NC1CCCCC1 (centres undefined),1.9,.,1.3,14.7,.,17.2*,0.03,Sypro dye melt=-26.6
CNc1nnc(SCC(=O)c2cc(C)n(C3CC3)c2C)s1,.,2.5,1.1,26.2,2.0,46.2*,-0.08,
